Screening data: PubChem BioAssay, several laboratories
Shown are actives, neighbours in structure and some others; about 2.5% of the full set was active somewhere.
MBD2 inh = inhibitors of human MBD2 binding to methylated oligonucleotide. hit rate 0.31% among 370,000. Q9UBB5. TR-FRET. inhibition, % at 4.4 µM; in the data active means inhibition above about 13%
UHRF1 binding = UHRF1 methyl-DNA binding inhibition. UHRF1 binding to methylated oligo, TR-FRET. inhibition, % at 4.4 µM. hit rate 0.75% among 370,000. AID 687016; in the data active means inhibition above about 21%;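 further: UHRF1 SRA domain binding a hemimethylated CpG hairpin DNA probe; 0% = median of test compound wells and 100% = reference inhibitor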
Arrestin-AP2 inh = inhibitors of human beta-arrestin and AP2 interaction; FITC-arrestin peptide / GST-AP2 beads, flow cytometry; AP2 beta2 appendage carries R879A mutation; AID 504490; hit rate 0.31% among 340,000; inhibition, % at 10 µM;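 active means inhibition above a set limit, near 3 SD of compounds lacking own fluorescence, cut at about 54% in these data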;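 further: plate controls were DMSO wells for no effect and 5 µM unlabelled arrestin peptide for full effect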
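test system = AP2 appendage R879A on GSH beads | buffer or medium = PBS plus Tween 20 (0.05%) and BSA (0.1%) | incubation = 12 min plus 1 h, RT | detection = bead flow cytometry, FITC channel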
ABHD5 PLIN5 PPI = ABHD5-PLIN5 protein interaction inhibition; Split G. princeps luciferase complementation, luminescence, 4 h; AID 602281; inhibition, % at 4 µM; Q00G26+Q8WTS1; hit rate 0.78% among 360,000;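 active means inhibition above the mean inhibition across every tested compound plus 3 SD, cut at about 22% in these data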;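 further: 0% = DMSO only wells and the 100% control is not disclosed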
Rin1-Abl PPI inh = human Rin1-Abl interaction inhibition; P00519+Q13671; TR-FRET Rin1/Abl binding, biochemical; inhibition, % at 7.35 µM; hit rate 0.4% among 360,000; AID 588664; in the data active means inhibition above about 5%, passing the limit was not always enough
Beta2AR agonist = activates human beta-2 adrenergic receptor causing internalization; hit rate 0.43% among 340,000; P07550; response, % (no concentration beside the values); Am2.2-beta2AR cells, FAP receptor internalization, flow cytometry;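 active means response above a set limit, near 3 SD of response in nonfluorescent compounds, cut at about 42% in these data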
ABHD5 PLIN5 conf = ABHD5-PLIN5 interaction inhibition, confirmed; shares compounds with ABHD5 PLIN5 PPI; biochemical ABHD5-PLIN5 interaction, luminescence; inhibition, % at 4 µM; hit rate 67% among 2,200; AID 651612; in the data active means inhibition above about 23%;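 further: 0% = DMSO vehicle wells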
HNF4 split-luc = active in HNF4 split-luciferase counter-screen for ABHD5-PLIN5 inhibitors; shares compounds with ABHD5 PLIN5 PPI; HNF4 dimerization, luminescence, biochemical; inhibition, % at 4 µM; hit rate 77% among 2,200; AID 651674;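 active means mean inhibition across replicate wells exceeding the computed hit threshold, cut at about 13% in these data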;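 further: light from luciferase halves that rejoin when HNF4 fusion proteins dimerize; 0% = DMSO only wells and the 100% control is not given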
* hit, by the source's call; . = no result shown.

SMILES	MBD2 inh	UHRF1 binding	Arrestin-AP2 inh	ABHD5 PLIN5 PPI	Rin1-Abl PPI inh	Beta2AR agonist	ABHD5 PLIN5 conf	HNF4 split-luc
c1ccc(CCSc2nnc(-c3cccnc3)n2Cc2ccccc2)cc1	-2	2	.	.	.	.	.	.
O=C(/C=C/c1cccc([N+](=O)[O-])c1)c1ccc([N+](=O)[O-])o1	-1	0	3	72*	-1	67*	105*	111*
CC(c1nc2ccccc2[nH]1)n1c(=O)c(-c2ccco2)nc2ccccc21 (stereo not drawn)	0	-6	.	52*	.	.	41*	12
O=c1c2ccccc2sn1-c1ccccc1F	2	1	.	-19	-1	.	.	.
C=CCN1C(=O)[C@@H](CC(=O)N2CCOCC2)[C@]2(C(=O)OC)CCCCC=C12	3	-1	.	.	.	.	.	.
COc1ccc(OC)c(S(=O)(=O)N2CCCCC2C(=O)N2CCN(CCO)CC2)c1 (stereo not drawn)	2	-4	.	.	.	.	.	.
N#C/C(=C\c1ccc(N2CCOCC2)o1)C(=O)NCCc1ccccc1	-12	-34	14	25*	-10	-7	19	32*
C=C1C(=O)[C@@]23[C@H](O)C[C@@H]4C(C)(C)CC[C@H](O)[C@@]4(C)[C@@H]2CC[C@@H]1[C@H]3O	9	2	4	53*	0	46*	85*	78*
CCN(c1ccccc1)S(=O)(=O)c1cc(C(=O)NCc2ccco2)ccc1C	6	8	0	27*	3	13	13	14*
Cc1ccc2sc(N(CCCN(C)C)C(=O)CN3C(=O)c4ccccc4C3=O)nc2c1C	-1	1	-13	31*	-3	2	23*	.
CNC[C@@H]1Oc2ccc(NS(=O)(=O)c3ccc(Cl)cc3)cc2C(=O)N([C@H](C)CO)C[C@@H]1C	0	1	.	25*	1	-10	19	-4
CCOc1ccc(CCN2C(=S)N([C@@H](Cc3ccc(O)cc3)CN3CCC[C@@H]3CN3C(=S)NC[C@@H]3CC(C)C)C[C@@H]2CC(C)C)cc1	-7	0	.	28*	4	.	7	9
COCCCNC(=O)c1ccc2c(c1)NC(=O)C(C)(C)O2	2	0	.	.	.	.	.	.
O=C(C(=Cc1ccc(F)cc1)c1ccccc1)c1ccc(O)cc1	-3	-1	27	-4	-4	0	.	.
CSc1ccc(CNCC(O)c2ccccc2)cc1 (stereo not drawn)	-5	0	-11	-3	-1	-2	.	.
NC(=O)C1CCN(c2ccnc(Cl)n2)CC1	0	0	.	.	.	.	.	.
CCOc1cc(-c2c(C)c(C)nc(N)c2C#N)ccc1O	3	2	-5	16	2	9	.	.
O=C(c1ccccc1Cl)N1CCN(c2ccccn2)CC1	1	-1	7	-2	-2	1	.	.
CS(=O)(=O)c1nc(-c2ccccc2)cc(C(F)(F)F)n1	2	3	17	63*	-2	40	88*	104*
CN(C(=O)c1cccc(NC(=O)Cc2cccc(NC(=O)C3CCN(C(=O)C4CCCCC4)CC3)c2)c1)C1CCC1	-5	-2	12	-3	0	-2	.	.
COc1ccccc1C1CC(c2cccs2)=Nc2ccccc2S1 (stereo not drawn)	-1	-2	-2	45*	0	7	-5	5
O=c1[nH]c(CN2CCc3ccccc3C2)nc2ccccc12	-3	-9	-5	-1	-1	-1	.	.
CCN(CC)CCCOC(=O)C1(c2ccccc2)CCCC1	-1	-2	22	6	0	0	.	.
O=C(CN1C(=O)CCSc2ccccc21)Nc1ccc(Cl)c(Cl)c1	1	1	.	.	.	.	.	.
CC1=C(C)CS(=O)N(S(=O)(=O)c2ccccc2)C1 (stereo not drawn)	-2	1	6	58*	-5	6	72*	101*
SMILES	MBD2 inh	UHRF1 binding	Arrestin-AP2 inh	ABHD5 PLIN5 PPI	Rin1-Abl PPI inh	Beta2AR agonist	ABHD5 PLIN5 conf	HNF4 split-luc
CCOC(=O)C1=C(C)N=C2c3ccccc3C(=O)C2C1c1ccc(Cl)cc1 (stereo not drawn)	-4	-5	18	3	6	7	.	.
CN1C2=NC(c3ccccc3)CC(=O)N2/C(=C\c2ccccc2)C1c1ccccc1C(F)(F)F (stereo not drawn)	5	3	.	.	.	.	.	.
Cc1cccc(NC(=O)CSc2nnc(-c3ccco3)c(-c3ccco3)n2)c1C	.	.	17	10	0	-3	.	.
O=[N+]([O-])c1ccc(NCCCN2CCC(C(O)(c3ccccc3)c3ccccc3)CC2)cc1	-7	5	.	.	.	.	.	.
CCOC(=O)COc1ccc(Br)cc1/C=C\c1[nH]c(=O)[nH]c(=O)c1[N+](=O)[O-]	1	6	6	64*	1	-10	85*	94*
COCCNC(=O)/C(C#N)=C/c1cccc(/C=C(\C#N)C(=O)NCCOC)c1	2	-1	-6	48*	0	2	98*	71*
COC(=O)C1CN(Cc2ccccc2)CCS(=O)(=O)N1Cc1cn(Cc2ccc(C)cc2)nn1 (stereo not drawn)	2	10	.	.	.	.	.	.
Cc1nc(SCC(=O)N(C)Cc2ccco2)c2c(C)c(C)sc2n1	-1	-1	6	32*	-3	14	18	22*
CC(C)(C)c1ccc(C(=O)CC(Sc2ccc(Cl)cc2)C(=O)O)cc1 (stereo not drawn)	-1	0	13	85*	4	6	54*	97*
C#CCNC(=O)C[C@H]1C[C@@]2(C(=O)OC)C(=C[C@H](COCc3ccccc3)O[C@@H]2C)N(CCCCCCCC)C1=O	2	0	.	.	.	.	.	.
O=C(Nc1ccc2nn(-c3ccccc3)nc2c1)c1ccc2c(c1)OCCO2	1	6	3	2	-1	-7	.	.
CCOc1ccc2cc(/C=C/C(=O)c3ccco3)c(Cl)nc2c1	-3	-1	4	25*	5	-6	71*	56*
O=C(/C=C/c1cn(-c2ccccc2)nc1-c1ccccc1)Nc1ccc(C(=O)O)cc1	-5	0	-2	-1	-2	3	.	.
CCCCCNC(=O)C(C1CC1)n1c(=O)c(-c2ccco2)nc2ccccc21 (stereo not drawn)	-8	-3	.	31*	.	.	61*	23*
N#CC(C#N)=NNc1ccc2cn[nH]c2c1	4	4	.	48*	2	.	55*	58*
CC1CC(C)CN(C(=O)CN2C(=O)NC(c3ccccc3)(c3ccccc3)C2=O)C1 (stereo not drawn)	4	-6	-7	34*	0	8	3	3
CC(OC(=O)/C=C/c1ccc2ccccc2n1)C(=O)N(C)c1ccccc1 (stereo not drawn)	-2	0	25	-1	4	22	.	.
Cc1ccc(-c2ccc(CCC(=O)O)o2)cc1	0	1	5	28*	4	7	13	44*
